Bioassay records from PubChem BioAssay.
This is a sample that favours compounds with a hit; in the whole collection about 2.5% have one here.
VIM-2 inh – VIM-2 metallo-beta-lactamase inhibitors, primary screen, biochemical, epi-absorbance readout, Pseudomonas aeruginosa enzyme | purified VIM-2, nitrocefin hydrolysis, epi-absorbance fluorescence | hit rate 0.89% among 290,000 | inhibition, % at 5.6 µM;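 active = inhibition above the mean of all tested compounds plus 3 SD, cutoff set per screening run, cut at about 7.5% in these data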;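 also: red hydrolysis product quenches plate fluorescence so inhibitors raise well fluorescence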
dFosB activator – activators of delta FosB homodimer, primary screen, biochemical, fluorescence polarization, TAMRA-CDK5 oligo, single point | Protein FosB (Mus musculus), P13346 | purified delta FosB; percent of positive-control signal above neutral wells | activation, % at 25 µM | hit rate 0.99% among 340,000;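 active = mean activation above about 17%, with every replicate also reaching it, limit read from the data, passing the limit was not always enough; inconclusive = only one of the two conditions met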
Target sequence (P13346 whole entry, looked up): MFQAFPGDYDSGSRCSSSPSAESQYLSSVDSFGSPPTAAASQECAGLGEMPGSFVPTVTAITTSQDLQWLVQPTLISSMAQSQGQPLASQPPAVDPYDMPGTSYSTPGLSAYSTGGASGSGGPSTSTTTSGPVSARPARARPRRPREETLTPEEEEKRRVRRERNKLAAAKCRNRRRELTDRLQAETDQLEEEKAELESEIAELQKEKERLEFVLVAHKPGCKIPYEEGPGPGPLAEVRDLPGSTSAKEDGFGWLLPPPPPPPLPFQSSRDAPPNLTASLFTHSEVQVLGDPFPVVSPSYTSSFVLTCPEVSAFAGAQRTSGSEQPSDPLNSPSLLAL
IMP-1 inh – IMP-1 metallo-beta-lactamase inhibitors, primary screen, biochemical, epi-absorbance readout, Pseudomonas aeruginosa enzyme; metallo-beta-lactamase IMP-1 (Pseudomonas aeruginosa); purified IMP-1, nitrocefin hydrolysis, epi-absorbance fluorescence; inhibition, % at 5.6 µM; hit rate 0.45% among 290,000; AID 1556, 2009;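 active = inhibition above the mean plus 3 SD of all compounds in the same screening run, cut at about 4.5% in these data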
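Test system: recombinant IMP-1 enzyme, purified / Medium: HEPES buffer pH 7.1 with ZnSO4 and Brij 35 / Doses: single dose, 5.6 µM / Times: 25 °C, 15 min preincubation, 25 min reaction / Detection: Epi-absorbance via hydrolysed-nitrocefin quenching of white-plate fluorescence, 480/530 nm, EDTA stop / Evaluation: percent inhibition from optical density relative to buffer-blank wells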
m5-HT2A agonist – mouse Htr2a agonists via beta-arrestin recruitment, primary screen, cell-based, luminescence. 5-hydroxytryptamine receptor 2A (Mus musculus), P35363. CHO-K1 mHTR2A beta-arrestin complementation; percent of 30 µM serotonin response. activation, % at 7.6 µM. hit rate 0.66% among 360,000;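 active = activation above a run cutoff, the mean activation of all tested compounds plus 3 SD, cut at about 14% in these data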
Large screens that a line does not name were inactive; ! = a repeat was not active.

COC(=O)c1cc2c(=O)c3ccccc3oc2nc1/C=C/N(C)C	VIM-2 inh 7.7
O=C(Nc1ccc2c(c1)CCCN2C(=O)c1ccco1)c1cc([N+](=O)[O-])ccc1Cl	none (no result: VIM-2 inh, IMP-1 inh)
COc1cc(/C=N/NC(=O)c2ccncc2)ccc1OC(=O)c1ccccc1Cl	none
Cc1ccnc(NS(=O)(=O)c2ccc(NC(=O)Cc3ccc(Br)cc3)cc2)n1	none
COc1cccc2c1C(=O)c1c(O)c3c(c(O)c1C2=O)C[C@@](O)(C(=O)CO)C[C@@H]3O[C@H]1C[C@H](N)[C@H](O)[C@H](C)O1	VIM-2 inh 24, IMP-1 inh 5.7
O=[N+]([O-])c1cccc(C(=NCc2ccccc2)NO)c1	none
COc1ccc(Cl)cc1NC(=O)NCc1ccccn1	none
CCOC(=O)N1CCN(C(=O)c2cccn3c(=O)c4c5c(sc4nc23)CCCC5)CC1	none
C[C@@H](C(=O)NNC(=O)c1ccc(Cl)cc1)N1C(=O)C2CC=CCC2C1=O (stereo partly drawn)	none (no result: VIM-2 inh, IMP-1 inh)
CC(C)[C@H](NC(=O)N1CCn2c1nc1ccccc12)C(=O)NCC1CCCO1 (stereo partly drawn)	m5-HT2A agonist 15
NC(=O)c1ccsc1NC(=O)COC(=O)c1cc(Cl)ccc1O	none (no result: VIM-2 inh, IMP-1 inh)
CCOc1ccc(S(=O)(=O)Nc2cc(SCC(=O)O)c(O)c3ccccc23)cc1	VIM-2 inh 10
COc1ccc(C(=O)Nc2nnc(CC(=O)N/N=C/c3ccc(O)cc3O)s2)cc1	dFosB activator 36
O=C(O)c1ccccc1C(=O)N1CCc2c([nH]c3ccccc23)C1C(F)(F)F (stereo not drawn)	VIM-2 inh 11 (no result: dFosB activator)
CNC(=O)/C(C#N)=C/c1ccc(-c2ccccc2[N+](=O)[O-])o1	none
COc1ccc(-n2c(-c3cccc(C)c3[N+](=O)[O-])n[nH]c2=S)cc1	VIM-2 inh 38
COCCNC(=O)c1cccc(OC2CCN(Cc3ccccc3C)CC2)c1	none
CN(C)CCCN(C(=O)c1ccc(C(=O)c2ccccc2)cc1)c1nc2cc3c(cc2s1)OCO3	dFosB activator 25
CCCCNC(=O)C1c2ccccc2OCC(=O)N1CCc1c[nH]c2ccccc12 (stereo not drawn)	none (no result: VIM-2 inh, dFosB activator, IMP-1 inh)
CN(C)c1ccc(C=c2c3ccccc3n3c2cc(-c2ccc(Cl)cc2)[n+]3C)cc1	dFosB activator 49.8 (no result: VIM-2 inh, IMP-1 inh)
COc1cccc(C(=O)NC2CC(C)(C)NC(C)(C)C2)c1OC	IMP-1 inh 16
CCCc1c(-c2ccc(F)cc2F)ncn1Cc1ccccc1OC	none (no result: VIM-2 inh, dFosB activator, IMP-1 inh)
Cc1ccc2[nH]c(O)c(N=NC(=O)CCc3ccccc3)c2c1Br	dFosB activator 17
CCOC(=O)C1=C(C2=CCCCC2)c2ccc(OC)cc2N(S(=O)(=O)C(F)(F)F)C1C(=O)OCC (stereo not drawn)	none (no result: VIM-2 inh, IMP-1 inh)
O=C(CNC(=O)c1ccccc1Br)N/N=C/c1cc(Br)ccc1O	dFosB activator 32.1
O=C1NC[C@H](CCCCN2C[C@@H](Cc3ccccc3)N(CC3CCCCC3)C(=O)C2=O)N(CCC2CCCCC2)C1=O	none (no result: VIM-2 inh, dFosB activator, IMP-1 inh)
COc1ccc(N(C(=O)c2snc(C(N)=O)c2N)C(CC(C)C)C(=O)NCC2CCCO2)cc1 (stereo not drawn)	none
O=C1[C@@H]2Cc3c([nH]c4ccccc34)C(c3cccc([N+](=O)[O-])c3)N2C(=O)CN1C1CCN(Cc2ccccc2)CC1 (stereo partly drawn)	dFosB activator 82
CSc1nc(C)c2c(n1)N(c1ccc(F)cc1)CC2	none
O=C1/C(=C/c2cccs2)CCC/C1=C\c1cccs1	IMP-1 inh 5.6
CCCCC(=O)N(Cc1ccc(-c2ccccc2-c2nn[nH]n2)cc1)[C@H](C(=O)O)C(C)C	IMP-1 inh 11 (no result: dFosB activator, m5-HT2A agonist)
CCOC(=O)c1c(C)[nH]c(C(=O)OCC(=O)Nc2sccc2C(N)=O)c1C	dFosB activator 21.8 (no result: VIM-2 inh, IMP-1 inh)
CC(=O)Nc1ccc(N2C(=O)CSC2c2ccc([N+](=O)[O-])cc2)cc1 (stereo not drawn)	none
O=S(=O)(CCNCc1ccccc1)NC1CCCCC1	none (no result: VIM-2 inh, IMP-1 inh)
COc1cc2nc(Nc3ccc(C)c(C)c3)nc(N)c2cc1OC	dFosB activator 105.4
CC(Oc1cc2oc(=O)c3c(c2cc1Cl)CCCC3)C(=O)NCc1ccccn1 (stereo not drawn)	none
Cc1sc2ncnc(SCC(=O)c3ccc(Cl)s3)c2c1C	none (no result: dFosB activator, m5-HT2A agonist)
COc1ccc(Cn2c(SCc3cc(C)ccc3C)nc3cc(OC)c(OC)cc3c2=N)cc1	dFosB activator 40
CCc1cc(C(=O)Nc2ncccc2O)sc1C	none
CC(=O)Nc1ccc(-c2ccnc3c2CC(C)(C(=O)NCc2cccc(Cl)c2)O3)cc1 (stereo not drawn)	none (no result: VIM-2 inh, dFosB activator, IMP-1 inh)
COC(=O)c1ccc(COC(=O)C(CCSC)NC(=O)COc2ccccc2)cc1 (stereo not drawn)	none
Cc1n[nH]c(=S)n1Cc1ccccc1	VIM-2 inh 11
Cc1ccc2oc(=O)c3cc(C(=O)NCCCN4CC(C)CC(C)C4)sc3c2c1 (stereo not drawn)	VIM-2 inh 10.2
CCCCNC(=O)CSc1cc(=O)n(C)c2ccccc12	IMP-1 inh 6.1
COc1ccc2c3c(cccc13)C(=O)N(O)C2=O	VIM-2 inh 9.0
COc1ccc2cc(C)c3nnc(SCc4cccnc4)n3c2c1	VIM-2 inh 8.9
C[C@@H]1CN([C@@H](C)CO)C(=O)c2cc(Br)cnc2O[C@H]1CN(C)C(=O)c1ccccc1F	none (no result: VIM-2 inh, dFosB activator, IMP-1 inh)
COc1ccc(-c2n[nH]c(=S)n2-c2ccccc2C)cc1	VIM-2 inh 8.8
COc1ccc(-c2n[nH]c(=S)n2Cc2ccccc2)cc1	VIM-2 inh 9.2
O=C(NCCCN1CCCCC1)c1ccc2c(c1)NC(=O)C(N1CCCCC1)S2 (stereo not drawn)	IMP-1 inh 5.2
O=C1c2cccc(OCc3ccc(F)cc3)c2CCN1Cc1ccccc1	IMP-1 inh 6.1
O=C(COC(=O)Cc1ccc(F)cc1)NC1CCCC1	m5-HT2A agonist 21.1 (no result: VIM-2 inh, IMP-1 inh)
CCCCCCCCCCOC(=O)Cn1c(COc2ccc(OC)cc2)[n+](C)c2ccccc21	dFosB activator 40!
COc1ccc(-c2n[nH]c(=S)n2Cc2ccccc2)cc1OC	VIM-2 inh 7.8
CN1CCN(C(=O)c2ccccc2NS(=O)(=O)c2ccc(F)cc2)CC1	none (no result: VIM-2 inh, IMP-1 inh)
CCN1/C(=C/c2ccc3cc(C)cc(C)c3[n+]2CC)Sc2cc(C)ccc21	none
CCC1CN(C(=O)N2CCC(C(=O)NCc3ccc(OC)cc3OC)CC2)c2ccccc2O1 (stereo not drawn)	none
CCOc1ccc(-c2nnn(CC(=O)NCc3ccc(OC)cc3)n2)cc1OCC	dFosB activator 29.0
CCn1c(=S)sc2c(=O)n(CC(=O)NCCCc3ccccc3)c(C)nc21	IMP-1 inh 12
NC(=S)c1cc2cc(Cl)ccc2oc1=O	IMP-1 inh 7.0 (no result: dFosB activator)
O=C1c2cccc3c(N4CCCCC4)ccc(c23)C(=O)N1c1ccccn1	IMP-1 inh 5.8
CCOC(=O)C(=NO)C1=CSC2=NNC(C)(C)N12	none (no result: VIM-2 inh, dFosB activator, IMP-1 inh)
CC1CC(C)CN(CCCNC(=O)c2ccc3c(c2)NC(=O)C(N2CCCCC2)S3)C1 (stereo not drawn)	none
O=C(CCN1C(=O)/C(=C/c2ccccc2Cl)SC1=S)NC1C=CS(=O)(=O)C1 (stereo not drawn)	dFosB activator 27.7
